The nature of data set [1]: Antioxidant activity against lipid peroxidation at 90 uM after 10 hrs by ferric thiocyanate method relative to control. The class given is functional. The procedure, abridged: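 Linoleic acid (>99%) emulsified with Tween 20, biphasic autoxidation system; each antioxidant at 90 µM final, held at 50 °C in the dark; lipid peroxidation read by ferric thiocyanate absorbance at 10 h, expressed as percent inhibition (%Pi) against untreated control; triplicate, mean ± standard error.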

Data set [2] deals with Radical scavenging activity. As to the kind of experiment: Antioxidant activity assessed as DPPH free radical scavenging activity at 25 uM after 20 mins relative to control. The class given is functional. The procedure, abridged: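 DPPH radical scavenging run in methanol and in acetate-buffered (pH 5.5) methanol; antioxidant:DPPH molar ratio 0.25; triplicate, repeated five times; mean ± standard error.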

Data set [3] deals with Xanthine dehydrogenase/oxidase (Homo sapiens, UniProt P47989). Nature of the data set: Inhibition of xanthine oxidase after 15 mins. To be noted: 0.25 h. Put shortly:
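Xanthine oxidase inhibition with test agent at 0.1 mM; triplicate, mean ± standard error.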

Chain of Xanthine dehydrogenase/oxidase (P47989 whole entry): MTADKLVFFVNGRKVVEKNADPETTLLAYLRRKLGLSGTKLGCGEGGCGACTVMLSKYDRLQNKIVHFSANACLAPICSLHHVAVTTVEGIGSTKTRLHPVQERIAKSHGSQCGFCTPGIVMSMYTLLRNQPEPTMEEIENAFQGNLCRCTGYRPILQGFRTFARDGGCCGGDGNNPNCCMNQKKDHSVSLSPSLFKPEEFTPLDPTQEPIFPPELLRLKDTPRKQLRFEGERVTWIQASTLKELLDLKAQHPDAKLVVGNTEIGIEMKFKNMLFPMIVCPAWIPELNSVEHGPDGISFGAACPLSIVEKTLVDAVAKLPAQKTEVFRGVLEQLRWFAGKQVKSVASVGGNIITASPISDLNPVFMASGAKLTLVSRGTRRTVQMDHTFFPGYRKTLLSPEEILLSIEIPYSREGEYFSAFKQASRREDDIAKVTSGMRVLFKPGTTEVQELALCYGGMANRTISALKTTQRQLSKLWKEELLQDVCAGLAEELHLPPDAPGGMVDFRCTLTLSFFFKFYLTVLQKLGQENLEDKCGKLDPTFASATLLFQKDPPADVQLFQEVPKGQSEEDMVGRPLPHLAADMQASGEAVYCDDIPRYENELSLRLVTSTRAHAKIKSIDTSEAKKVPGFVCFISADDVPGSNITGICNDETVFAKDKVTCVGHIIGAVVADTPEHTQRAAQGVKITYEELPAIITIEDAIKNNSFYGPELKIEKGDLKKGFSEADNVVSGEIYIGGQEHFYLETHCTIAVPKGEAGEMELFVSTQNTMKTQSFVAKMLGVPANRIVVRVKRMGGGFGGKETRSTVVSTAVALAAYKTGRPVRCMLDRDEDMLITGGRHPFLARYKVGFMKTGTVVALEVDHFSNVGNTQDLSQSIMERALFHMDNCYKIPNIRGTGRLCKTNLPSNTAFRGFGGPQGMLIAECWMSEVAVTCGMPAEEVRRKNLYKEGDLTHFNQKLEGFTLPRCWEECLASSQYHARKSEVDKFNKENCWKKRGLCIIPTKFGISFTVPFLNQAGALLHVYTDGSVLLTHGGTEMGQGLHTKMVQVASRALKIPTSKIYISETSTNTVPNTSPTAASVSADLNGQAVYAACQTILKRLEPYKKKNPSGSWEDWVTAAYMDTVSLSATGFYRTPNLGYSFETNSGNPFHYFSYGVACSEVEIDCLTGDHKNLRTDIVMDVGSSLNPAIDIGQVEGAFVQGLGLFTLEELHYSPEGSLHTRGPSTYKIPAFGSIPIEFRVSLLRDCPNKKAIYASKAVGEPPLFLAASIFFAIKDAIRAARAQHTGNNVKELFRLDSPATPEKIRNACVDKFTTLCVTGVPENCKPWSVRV

`NC(=O)[C@H](Cc1cnc[nH]1)NC(=O)[C@H](Cc1cnc[nH]1)NC(=O)/C=C/c1ccc(O)c(O)c1`: the Activity in data set [1] came out at 80%. In the case of `NCCCC[C@H](NC(=O)/C=C/c1ccc(O)c(O)c1)C(=O)N[C@@H](Cc1cnc[nH]1)C(N)=O`, the figures for the Activity in data set [1] and in data set [2] were 84% and 65%, respectively. Compound `NC(=O)[C@H](CS)NC(=O)[C@H](Cc1cnc[nH]1)NC(=O)/C=C/c1ccc(O)c(O)c1` gave an Activity in data set [1] of 79%. On to `NC(=O)[C@H](CC(=O)O)NC(=O)[C@H](Cc1cnc[nH]1)NC(=O)/C=C/c1ccc(O)c(O)c1`, for which the Activity in data set [1] is 73%; in data set [2], 49%. `NC(=O)CCNC(=O)[C@H](Cc1cnc[nH]1)NC(=O)/C=C/c1ccc(O)c(O)c1` yielded an Activity in data set [1] of 71%. Take `NCCCC[C@H](NC(=O)[C@H](Cc1cnc[nH]1)NC(=O)/C=C/c1ccc(O)c(O)c1)C(N)=O`: the figures for the Activity in data set [1] and in data set [2] were 76% and 54%, respectively. `COc1ccc(O)c(C(C)(C)C)c1.COc1ccc(O)cc1C(C)(C)C`: the Activity stood at 86% in data set [1] and 62% in data set [2]. For `NC(=O)[C@H](Cc1cnc[nH]1)NC(=O)CCNC(=O)/C=C/c1ccc(O)c(O)c1`, in that order: 64% and 70%.

As to `O=C(O)/C=C/c1ccc(O)c(O)c1`, the Activity in data set [2] stood at 47%. Turning to `NC(=O)[C@H](Cc1cnc[nH]1)NC(=O)[C@@H]1CCCN1C(=O)/C=C/c1ccc(O)c(O)c1`, in data set [3], the “inhibition (INH)” value came to 52%. The Activity in data set [1] amounted to 87%; in data set [2], 71%. In data set [1], `C[C@H](NC(=O)/C=C/c1ccc(O)c(O)c1)C(=O)N[C@@H](Cc1cnc[nH]1)C(N)=O` had an Activity of 84%.

For `NC(=O)[C@H](Cc1ccccc1)NC(=O)[C@H](Cc1cnc[nH]1)NC(=O)/C=C/c1ccc(O)c(O)c1`, in data set [1], the Activity was 72%. On the same count and under the same terms, the figure for `C[C@H](NC(=O)[C@H](Cc1cnc[nH]1)NC(=O)/C=C/c1ccc(O)c(O)c1)C(N)=O` is 66%; for `NC(=O)[C@H](Cc1cnc[nH]1)NC(=O)[C@H](CS)NC(=O)/C=C/c1ccc(O)c(O)c1` it is 84%. Turning to `NC(=O)[C@H](Cc1cnc[nH]1)NC(=O)[C@H](CC(=O)O)NC(=O)/C=C/c1ccc(O)c(O)c1`, the Activity was determined as 82% in data set [1] and 52% in data set [2]. In data set [1], `NC(=O)[C@@H]1CCCN1C(=O)[C@H](Cc1cnc[nH]1)NC(=O)/C=C/c1ccc(O)c(O)c1` displayed an Activity of 61%.

Consider `NC(=O)[C@H](Cc1ccccc1)NC(=O)/C=C/c1ccc(O)c(O)c1`, for which the Activity in data set [1] was 73%; in data set [2] it was 51%. In data set [1], `NC(=O)[C@H](Cc1cnc[nH]1)NC(=O)[C@H](CO)NC(=O)/C=C/c1ccc(O)c(O)c1` registered an Activity of 83%. In turn, `NC(=O)[C@H](CO)NC(=O)[C@H](Cc1cnc[nH]1)NC(=O)/C=C/c1ccc(O)c(O)c1` displayed an Activity in data set [1] of 71%. `NC(=O)[C@H](Cc1cnc[nH]1)NC(=O)[C@H](Cc1ccccc1)NC(=O)/C=C/c1ccc(O)c(O)c1`: the Activity in data set [1] amounted to 80%; in data set [2] it was 59%.

These data come from ChEMBL document CHEMBL1177760, “Antioxidative activities of histidine containing caffeic acid-dipeptides” (Bioorg Med Chem Lett, 2010).
